Source: ChEMBL document CHEMBL2311301, “Design, synthesis and characterization of novel 1,2-benzisothiazol-3(2H)-one and 1,3,4-oxadiazole hybrid derivatives: potent inhibitors of Dengue and West Nile virus NS2B/NS3 proteases” (Bioorg Med Chem, 2013)

Experiments:
West Nile virus [1] = test: Inhibition of WNV NS2B/NS3 protease using Bz-Nle-Lys-Arg-Arg-AMC as substrate at 25 uM by spectrofluorometric analysis relative to control
In short: (§1)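 Protease (DENV2 NS2B-NS3pro 25 nM; WNV NS2B-NS3pro with 5-residue linker 28 nM) incubated with inhibitor in DMSO, 15 min at 37 °C, in 200 mM Tris·HCl pH 9.5, 6 mM NaCl, 30% glycerol. Reaction started with 5.0 μM substrate. AMC release read at ex 380/em 460 nm. No-protease background subtracted; no-inhibitor control taken as 100%. Triplicates.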

West Nile virus [2] = test: Inhibition of WNV NS2B/NS3 protease using Bz-Nle-Lys-Arg-Arg-AMC as substrate at 10 uM by spectrofluorometric analysis relative to control; in short: as §1
dengue virus type 2 [3] = test: Inhibition of DENV2 NS2B/NS3 protease expressed in Escherichia coli Top 10 F' using Bz-Nle-Lys-Arg-Arg-AMC as substrate at 25 uM by spectroflorometer analysis relative to control; in short: as §1
dengue virus type 2 [4] = test: Inhibition of DENV2 NS2B/NS3 protease expressed in Escherichia coli Top 10 F' using Bz-Nle-Lys-Arg-Arg-AMC as substrate at 10 uM by spectroflorometer analysis relative to control; in short: as §1
[5] = Competitive inhibition of DENV2 NS2B/NS3 protease expressed in Escherichia coli Top 10 F' using Bz-Nle-Lys-Arg-Arg-AMC as substrate by Michaelis-Menten equation analysis; parameters: species or system dengue virus type 2
In short: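 DENV2 NS2B-NS3pro construct (NS2B hydrophilic cofactor joined to NS3 protease via Q-R), 25 nM, in 200 mM Tris·HCl pH 9.5, 6 mM NaCl, 30% glycerol, 0.1% CHAPS at 37 °C. Inhibitor at 0, 1.0, 3.0 and 5.0 μM; substrate 0-50 μM; started with enzyme. Initial rates from AMC fluorescence (ex 380/em 460 nm) every 1.5 min, under 5% conversion. Duplicates, repeated three times. Ki from secondary plot of Km,app against inhibitor.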

[6] = Inhibition of WNV NS2B/NS3 protease using Bz-Nle-Lys-Arg-Arg-AMC as substrate by spectrofluorometric analysis relative to control; parameters: species or system West Nile virus
In short: (§2)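 IC50 run in the same single-point format (DENV2 protease 25 nM, WNV protease 28 nM; 15 min preincubation at 37 °C, pH 9.5 Tris buffer, 5.0 μM substrate, fluorescence ex 380/em 460 nm). Twelve inhibitor levels from 10 nM to 25 μM. IC50 from a sigmoidal fit of activity relative to the no-inhibitor control. Triplicates.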

[7] = Inhibition of DENV2 NS2B/NS3 protease expressed in Escherichia coli Top 10 F' using Bz-Nle-Lys-Arg-Arg-AMC as substrate by spectroflorometer analysis relative to control; parameters: species or system dengue virus type 2; in short: as §2

## Cc1nnc(C(Cc2ccccc2)n2sc3ccccc3c2=O)o1 (centres undefined)
West Nile virus [1]
  inhibition: 40.4%
West Nile virus [2]
  inhibition: 22.3%
Dengue virus type 2 [3]
  inhibition: 31.6%
Dengue virus type 2 [4]
  inhibition: 20%

## O=c1c2ccccc2sn1Cc1nnc(-c2cccc(Cl)c2)o1
West Nile virus [1]
  inhibition: 9.15%
West Nile virus [2]
  inhibition: 6.15%
Dengue virus type 2 [3]
  inhibition: 16.7%
Dengue virus type 2 [4]
  inhibition: 5.21%

## O=c1c2ccccc2sn1C(Cc1ccccc1)c1nnc(-c2ccc(Cl)cc2)o1 (centres undefined)
West Nile virus [1]
  inhibition: 63.2%
West Nile virus [2]
  inhibition: 53.5%
Dengue virus type 2 [3]
  inhibition: 70.5%
Dengue virus type 2 [4]
  inhibition: 53.2%

## CCOc1ccc(-c2nnc(C(Cc3ccccc3)n3sc4ccccc4c3=O)o2)cc1 (centres undefined)
West Nile virus [1]
  inhibition: 71.8%
West Nile virus [2]
  inhibition: 56.1%
Dengue virus type 2 [3]
  inhibition: 61.3%
Dengue virus type 2 [4]
  inhibition: 40.6%

## O=c1c2ccccc2sn1C(CCc1ccccc1)c1nnc(-c2cccc(Cl)c2)o1 (centres undefined)
West Nile virus [1]
  inhibition: 33.9%
West Nile virus [2]
  inhibition: 23.9%
Dengue virus type 2 [3]
  inhibition: 35%
Dengue virus type 2 [4]
  inhibition: 26.1%

## O=c1c2ccccc2sn1C(Cc1ccccc1)c1nnc(-c2cccs2)o1 (centres undefined)
West Nile virus [1]
  inhibition: 59.7%
West Nile virus [2]
  inhibition: 43.7%
Dengue virus type 2 [3]
  inhibition: 69.8%
Dengue virus type 2 [4]
  inhibition: 52.3%

## CCCc1nnc(C(Cc2ccccc2)n2sc3ccccc3c2=O)o1 (centres undefined)
West Nile virus [1]
  inhibition: 46.2%
West Nile virus [2]
  inhibition: 34.9%
Dengue virus type 2 [3]
  inhibition: 36.7%
Dengue virus type 2 [4]
  inhibition: 25.6%

## O=c1c2ccccc2sn1Cc1nnc(-c2cccc(F)c2)o1
West Nile virus [1]
  inhibition: 10.1%
West Nile virus [2]
  inhibition: 7.68%
Dengue virus type 2 [3]
  inhibition: 9.11%
Dengue virus type 2 [4]
  inhibition: 3.24%

## COc1ccc(-c2nnc(C(Cc3ccccc3)n3sc4ccccc4c3=O)o2)cc1 (centres undefined)
[5]
  Ki: 3.61 µM
[6]
  IC50: 4.22 µM
[7]
  IC50: 3.75 µM
West Nile virus [1]
  inhibition: 73.4%
West Nile virus [2]
  inhibition: 68.6%
Dengue virus type 2 [3]
  inhibition: 80%
Dengue virus type 2 [4]
  inhibition: 65.5%

## O=c1c2ccccc2sn1C(Cc1ccccc1)c1nnc(-c2cccnc2)o1 (centres undefined)
West Nile virus [1]
  inhibition: 62.5%
West Nile virus [2]
  inhibition: 55.8%
Dengue virus type 2 [3]
  inhibition: 70%
Dengue virus type 2 [4]
  inhibition: 58.1%

## O=c1c2ccccc2sn1C(Cc1cccc(F)c1)c1nnc(-c2cccc(Cl)c2)o1 (centres undefined)
West Nile virus [1]
  inhibition: 35.6%
West Nile virus [2]
  inhibition: 27.4%
Dengue virus type 2 [3]
  inhibition: 31.6%
Dengue virus type 2 [4]
  inhibition: 16%

## COc1ccc(Cc2nnc(C(Cc3ccccc3)n3sc4ccccc4c3=O)o2)cc1 (centres undefined)
West Nile virus [1]
  inhibition: 34.9%
West Nile virus [2]
  inhibition: 24.2%
Dengue virus type 2 [3]
  inhibition: 38.6%
Dengue virus type 2 [4]
  inhibition: 28.5%

## O=c1c2ccccc2sn1C(Cc1ccccc1)c1nnc(-c2ccco2)o1 (centres undefined)
West Nile virus [1]
  inhibition: 57.7%
West Nile virus [2]
  inhibition: 44.3%
Dengue virus type 2 [3]
  inhibition: 64.7%
Dengue virus type 2 [4]
  inhibition: 52.3%

## N#Cc1ccc(-c2nnc(C(Cc3ccccc3)n3sc4ccccc4c3=O)o2)cc1 (centres undefined)
West Nile virus [1]
  inhibition: 70.9%
West Nile virus [2]
  inhibition: 63.6%
Dengue virus type 2 [3]
  inhibition: 72.9%
Dengue virus type 2 [4]
  inhibition: 63.9%

## O=c1c2ccccc2sn1C(Cc1ccccc1)c1nnc(-c2cccc(Cl)c2)o1 (centres undefined)
West Nile virus [1]
  inhibition: 43.1%
West Nile virus [2]
  inhibition: 29%
Dengue virus type 2 [3]
  inhibition: 42.1%
Dengue virus type 2 [4]
  inhibition: 34.3%

## O=c1c2ccccc2sn1C(Cc1ccccc1)c1nnc(-c2ccncc2)o1 (centres undefined)
West Nile virus [1]
  inhibition: 72.7%
West Nile virus [2]
  inhibition: 63.1%
Dengue virus type 2 [3]
  inhibition: 70.9%
Dengue virus type 2 [4]
  inhibition: 62.4%

## COc1ccc(Cc2nnc(Cn3sc4ccccc4c3=O)o2)cc1
West Nile virus [1]
  inhibition: 8.68%
West Nile virus [2]
  inhibition: 5.96%
Dengue virus type 2 [3]
  inhibition: 7.9%
Dengue virus type 2 [4]
  inhibition: 5.27%

## O=c1c2ccccc2sn1C(Cc1ccccc1)c1nnc(-c2ccccc2)o1 (centres undefined)
West Nile virus [1]
  inhibition: 64.1%
West Nile virus [2]
  inhibition: 51.7%
Dengue virus type 2 [3]
  inhibition: 69.2%
Dengue virus type 2 [4]
  inhibition: 56.7%

## O=c1c2ccccc2sn1C(Cc1ccccc1)c1nnc(Cc2ccccc2)o1 (centres undefined)
West Nile virus [1]
  inhibition: 30.1%
West Nile virus [2]
  inhibition: 20.5%
Dengue virus type 2 [3]
  inhibition: 31.2%
Dengue virus type 2 [4]
  inhibition: 22.4%

## COc1ccc(Cc2nnc(C(C)n3sc4ccccc4c3=O)o2)cc1 (centres undefined)
West Nile virus [1]
  inhibition: 9.79%
West Nile virus [2]
  inhibition: 4.17%
Dengue virus type 2 [3]
  inhibition: 17.8%
Dengue virus type 2 [4]
  inhibition: 8.08%

## O=c1c2ccccc2sn1C(Cc1ccccc1)c1nnc(-c2cccc(F)c2)o1 (centres undefined)
West Nile virus [1]
  inhibition: 38.9%
West Nile virus [2]
  inhibition: 30.4%
Dengue virus type 2 [3]
  inhibition: 50.9%
Dengue virus type 2 [4]
  inhibition: 39%

## O=c1c2ccccc2sn1C(Cc1ccccc1)c1nnc(-c2ccc(F)cc2)o1 (centres undefined)
West Nile virus [1]
  inhibition: 59.1%
West Nile virus [2]
  inhibition: 51.1%
Dengue virus type 2 [3]
  inhibition: 75.7%
Dengue virus type 2 [4]
  inhibition: 60.3%

## CCc1nnc(C(Cc2ccccc2)n2sc3ccccc3c2=O)o1 (centres undefined)
West Nile virus [1]
  inhibition: 44.3%
West Nile virus [2]
  inhibition: 25.1%
Dengue virus type 2 [3]
  inhibition: 34.2%
Dengue virus type 2 [4]
  inhibition: 22.5%

## O=c1c2ccccc2sn1Cc1nnc(Cc2ccccc2)o1
West Nile virus [1]
  inhibition: 14.7%
West Nile virus [2]
  inhibition: 8.27%
Dengue virus type 2 [3]
  inhibition: 16.4%
Dengue virus type 2 [4]
  inhibition: 3.56%
